Shown is part of a subset that was picked to be rich in hits.
Fibroblast inh: blocks proliferation of human lung fibroblasts. LL 47 human lung fibroblast viability, ATP luminescence; stronger effect = lower value. viability, % at 10 µM. 85,000 tested, 1.1% active. AID 719;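 active = viability at or below 50% in the single dose screen; inactive = viability above 50%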;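 also: compound exposure lasted 72 h before the ATP readout; 100% = median luminescence of untreated cell-only wells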
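Material: human lung fibroblast line LL 47, low passage; Evaluation: viability percentage against median untreated-cell control; Buffer or medium: 15% FBS in IMEM; Incubation: 72 h compound exposure at 37 °C after overnight plating; Dosing: 0.1% DMSO in all compound wells; Measured by: CellTiter-Glo luminescence.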
bCat KO growth: beta-catenin-lacking colon tumor cell growth suppression. HCT116 beta-catenin knockout viability, CellTiter-Glo, 60 h; stronger effect = lower value. viability, % at 10 µM. 140,000 tested, 1.5% active;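 active = viability at or under a set limit, the compound median less 4 SD, cut at about 6% in these data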;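 also: 0% = Hyamine 1622 control at 20 µM and 100% = untreated cell control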
HCT116 PTEN-null: growth suppressors of cells with PTEN tumor suppressor deletion; viability, % at 10 µM; 140,000 tested, 1.2% active; HCT116 PTEN-null viability, CellTiter-Glo, 60 h; stronger effect = lower value; AID 827;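 active = viability at or below a set limit, 4 SD under the median of all tested compounds, cut at about 3.7% in these data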;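 also: PTEN knockout HCT116 line with beta catenin targeted HCT116 as companion control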
H69AR growth 86K: growth inhibitors of human H69AR lung tumor cells | H69AR lung tumor viability, ATP luminescence, 72 h; stronger effect = lower value | viability, % at 10 µM | 85,000 tested, 6% active;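 active = viability at or below 40%; inactive = viability above 40%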;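 also: multidrug resistant small cell line overexpressing MRP-1 efflux transporter; 100% = mean luminescence of untreated control wells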
HUVEC inhibit: blocks proliferation of human endothelial cells | viability, % at 10 µM (by protocol) | AID 648 | 86,000 tested, 1.1% active | HUVEC proliferation, CellTiter-Glo luminescence, 72 h; stronger effect = lower value;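 active = viability at or below 30%; inactive = viability above 30%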;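 also: 100% = median luminescence of DMSO-only cell control wells on each plate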
Active calls of the source: *; · = not tested or not shown.

SMILES	Fibroblast inh	bCat KO growth	HCT116 PTEN-null	H69AR growth 86K	HUVEC inhibit
Cc1nc(Nc2ccc3c(c2)OCCO3)c2oc3ccccc3c2n1	96	55	63	80	65
COc1cc(C2Nc3ccc4ncccc4c3C3=C2C(=O)CCC3)cc(OC)c1O (stereo not drawn)	56	22	27	27*	59
COc1cc(C(=O)Nc2cccc3cccnc23)cc(OC)c1OC	96	83	77	71	90
COc1cc(/C=C2/CCC/C(=C\c3cc(O)c(OC)c(Cl)c3)C2=O)cc(Cl)c1O	·	2.0*	1.9*	·	·
O=C(CC1(O)C(=O)N(Cc2ccccc2)c2ccccc21)c1ccncc1 (stereo not drawn)	98	14	15	17*	75
COc1ccc(C(=O)NC(=S)Nc2cccc(Cl)c2N2CCOCC2)cc1[N+](=O)[O-]	·	60	61	·	·
O=C(CCc1ccccc1)Nc1ccc2c(c1)OCCO2	95	98	102	86	90
Cc1ccc(Nc2cc(C)nn2-c2nc(C)cc(C)n2)cc1	89	21	27	14*	81
CCOCCCNC(=O)C(NC(=O)c1cnccn1)c1ccc(C)cc1 (stereo not drawn)	93	103	108	99	89
Cc1ccc(S(=O)(=O)N(C)C)cc1NC(=O)COC(=O)/C(=C/c1ccc(F)cc1)c1cccs1	·	67	56	·	·
CCN(CC)S(=O)(=O)c1ccc(Cl)c(NC(=O)COC(=O)/C=C/c2ccc(O)c(OC)c2)c1	·	102	90	·	·
CC(C)C(=O)c1cn(CC(=O)N2CCCc3ccccc32)c2ccccc12	96	87	86	36*	77
Cc1ccc(OCCn2c(NC(=O)c3ccco3)nc3ccccc32)cc1	56	64	68	26*	55
O=C1c2ccccc2C2=Nc3ccccc3SC(c3cccc(F)c3)C12 (stereo not drawn)	·	2.2*	3.5*	·	·
N#Cc1ccc(-c2ccco2)nc1SCc1ccccc1	81	79	66	25*	89
Cc1cccc(OCC(=O)N/N=C/CC(C)c2ccccc2)c1C (stereo not drawn)	·	98	108	·	·
c1coc(C2Nc3cccc4cccc(c34)N2)c1	98	92	89	6.7*	78
O=C(CN(Cc1cccs1)C(=O)CSc1nnc(COc2ccccc2)o1)NC1CCCCC1	91	83	84	40*	88
CCc1ccc(OCC(=O)Nc2cc(S(=O)(=O)CC)ccc2O)cc1	·	97	95	·	·
CC(=O)c1ccc(NC(=O)C(C)n2nc(-c3ccccc3)c3cc(Cl)ccc32)cc1 (stereo not drawn)	·	64	58	·	·
COc1ccc2[nH]c3c(Cl)ncnc3c2c1	·	5.7*	9	·	·
O=C(COc1ccccc1Br)N1CCN(c2ccccc2)CC1	99	93	99	90	101
COC(=O)c1ccc(-n2cncn2)c(F)c1	·	94	99	·	·
Cc1ccc(NC2=C(Cl)C(=O)OC2OC(=O)c2ccco2)cc1 (stereo not drawn)	92	86	91	33*	65
COc1ccc(-c2cc(C(=O)Nc3c(C)nn(Cc4ccccc4Cl)c3C)no2)cc1OC	81	90	101	20*	47
SMILES	Fibroblast inh	bCat KO growth	HCT116 PTEN-null	H69AR growth 86K	HUVEC inhibit
CCOC(=O)c1sc(NC(=O)c2c(C)nn(Cc3ccccc3)c2C)cc1C	94	19	6	13*	60
O=C(/C=C/c1cccc([N+](=O)[O-])c1)NCCSCc1cccc(Cl)c1	·	90	86	·	·
CCN(Cc1cc(=O)n2ccsc2n1)c1cccc2ccccc12	·	60	54	·	·
COc1ccc(CCn2c(N3CCOCC3)nc3c2c(=O)[nH]c(=O)n3C)cc1	92	96	91	25*	89
O=C(CCC(=O)c1ccc(F)cc1)Nc1cc(Cl)cc(Cl)c1	·	96	·	·	·
COc1ccc(CN(C)C2CCCCC2)cc1	102	100	91	86	102
O=C(Nc1ccc(SC(F)F)cc1)c1cccc2nc3ccccc3nc12	39*	50	70	10*	26*
CCc1sc(NC(=O)c2cc3ccccc3oc2=O)nc1-c1cccs1	·	93	94	·	·
Cc1ccc(C2NC(=O)c3ccccc3N2)s1 (stereo not drawn)	60	16	21	32*	56
Clc1ccccc1CSc1nncn1NC/C=C/c1ccccc1	·	80	79	·	·
CCOc1cc(C#N)c(NC(=O)CSc2nnnn2-c2ccc(OC)cc2)cc1OCC	92	93	87	36*	99
COc1ccc(CNC(=O)CSc2nnnn2-c2ccc(O)cc2)cc1	·	85	82	80	94
O=C(NCCO)C(c1ccccc1)c1ccccc1	·	86	95	36*	98
O=C(NC(NC(=S)Nc1ccccc1)C(Cl)(Cl)Cl)c1cccc(Cl)c1 (stereo not drawn)	·	2.6*	2.0*	·	·
CN(C)N1C(=O)CC(NNC(=O)c2ccncc2)C1=O (stereo not drawn)	·	95	117	·	·
CCCNC(=O)Cn1c(=O)/c(=C\c2ccc(-c3ccc([N+](=O)[O-])cc3)o2)s/c1=C\C(=O)C(C)(C)C	·	12	7	·	·
C=C(C)COc1ccc(-c2[nH]ncc2-c2ccccc2OC)c(O)c1	64	53	44	6.0*	32
CC(C)COc1ccc(CSCCNC(=S)Nc2ccccc2)cc1	·	36	40	·	·
O=C(Nc1nnc(-c2ccccc2Cl)o1)c1ccco1	98	93	97	79	87
O=C(/C=C/Nc1ccccc1)c1ccccc1	99	103	97	95	80
CCc1ccc2oc(-c3cc(N)cc(C)c3O)nc2c1	82	64	73	23*	81
COC(=O)c1ccc(Cl)c(NC(=O)CN(c2ccccc2)S(=O)(=O)c2ccc(OC)cc2)c1	·	77	74	·	·
COc1ccc(-c2nnc(NC(=O)c3ccc(S(=O)(=O)N4CCc5ccccc5C4)cc3)o2)cc1	69	22	16	18*	13*
CC1(C)CC1C(=O)Nc1ccc([N+](=O)[O-])cc1Br (stereo not drawn)	·	91	81	·	·
CC1CN(C(=O)C2CC2)C(C)CN1C(=O)C1CC1 (stereo not drawn)	·	100	110	·	·
SMILES	Fibroblast inh	bCat KO growth	HCT116 PTEN-null	H69AR growth 86K	HUVEC inhibit
Cn1cc([N+](=O)[O-])c(C(=O)Nc2cc(Oc3cccnc3)cc([N+](=O)[O-])c2)n1	·	1.6*	0.3*	·	·
CCC(=O)N1N=C(c2c(-c3ccccc3)c3cc(Cl)ccc3[nH]c2=O)CC1c1ccco1 (stereo not drawn)	·	58	46	·	·
O=C(/C=C/c1c(F)cccc1Cl)c1ccc(F)cc1	·	4.3*	2.4*	·	·
Cc1ccc(NC(=O)CSC(N)=O)cc1Cl	98	74	62	18*	59
CCOc1ccc(/C=C/C2=Cc3c(sc(NC(=O)CSc4n[nH]c(N)n4)c3C#N)C(C)(C)C2)cc1	48*	28	20	1.8*	3.6*
Cc1ccccc1Cn1ccc(-c2ccc(Cl)cc2)c(C#N)c1=O	·	89	111	·	·
COc1cc(C)c(Cl)cc1S(=O)(=O)NCc1ccco1	108	83	82	92	94

Screening results as filed in PubChem.
